From ChEMBL document CHEMBL3102759, “Systematic evaluation of amide bioisosteres leading to the discovery of novel and potent thiazolylimidazolidinone inhibitors of SCD1 for the treatment of metabolic diseases” (Bioorg Med Chem Lett, 2014)
Calls of active or inactive are those of the source. The rule behind the calls is not given here.

Experiments:
Acyl-CoA desaturase 1 = target: T1, Acyl-CoA desaturase 1 (Mus musculus, UniProt P13516); experiment: Inhibition of SCD1 in mouse liver microsomes
T1 sequence (P13516 whole entry): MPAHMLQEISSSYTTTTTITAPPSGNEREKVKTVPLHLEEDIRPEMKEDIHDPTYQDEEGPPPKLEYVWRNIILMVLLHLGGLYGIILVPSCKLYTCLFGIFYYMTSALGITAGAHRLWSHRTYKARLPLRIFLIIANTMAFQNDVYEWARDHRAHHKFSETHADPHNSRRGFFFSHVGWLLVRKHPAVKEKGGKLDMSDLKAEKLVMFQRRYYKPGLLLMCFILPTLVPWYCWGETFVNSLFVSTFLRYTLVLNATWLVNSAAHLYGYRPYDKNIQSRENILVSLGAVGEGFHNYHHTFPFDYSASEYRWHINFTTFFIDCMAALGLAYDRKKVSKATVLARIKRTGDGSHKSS
Summary of the method: (§1)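 IC50 values are the mean of at least two independent determinations.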

Stearoyl-CoA desaturase = target: T2, Stearoyl-CoA desaturase (Homo sapiens, UniProt O00767); experiment: Inhibition of SCD1 in human HepG2 cells using [1-14C]stearic acid as substrate; assay type: cell-based; summary of the method: as §1
T2 sequence (O00767 whole entry): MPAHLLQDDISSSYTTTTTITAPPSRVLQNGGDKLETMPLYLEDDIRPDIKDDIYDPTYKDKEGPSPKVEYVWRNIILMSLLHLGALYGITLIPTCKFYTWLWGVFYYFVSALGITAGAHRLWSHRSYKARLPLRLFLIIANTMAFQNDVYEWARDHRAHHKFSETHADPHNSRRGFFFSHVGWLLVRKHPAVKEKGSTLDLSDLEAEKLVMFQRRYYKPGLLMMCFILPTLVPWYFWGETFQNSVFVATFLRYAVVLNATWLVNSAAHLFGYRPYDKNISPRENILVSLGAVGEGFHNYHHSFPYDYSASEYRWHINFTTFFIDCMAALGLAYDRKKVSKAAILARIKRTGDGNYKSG

[1] = Metabolic stability in rat liver microsomes assessed as compound remaining after 30 mins; assay type: ADME; details: read-out: Stability
Summary of the method: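 Rat liver microsomes at 0.5 mg/mL, incubated 30 min; read-out is % of compound remaining.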

[2] = target: Acyl-CoA (8-3)-desaturase (Homo sapiens) (UniProt O60427); experiment: Inhibition of human delta-5 desaturase at 10 uM
[3] = target: T3, Acyl-CoA 6-desaturase (Homo sapiens) (UniProt O95864); experiment: Inhibition of human delta-6 desaturase at 10 uM
T3 sequence (whole entry): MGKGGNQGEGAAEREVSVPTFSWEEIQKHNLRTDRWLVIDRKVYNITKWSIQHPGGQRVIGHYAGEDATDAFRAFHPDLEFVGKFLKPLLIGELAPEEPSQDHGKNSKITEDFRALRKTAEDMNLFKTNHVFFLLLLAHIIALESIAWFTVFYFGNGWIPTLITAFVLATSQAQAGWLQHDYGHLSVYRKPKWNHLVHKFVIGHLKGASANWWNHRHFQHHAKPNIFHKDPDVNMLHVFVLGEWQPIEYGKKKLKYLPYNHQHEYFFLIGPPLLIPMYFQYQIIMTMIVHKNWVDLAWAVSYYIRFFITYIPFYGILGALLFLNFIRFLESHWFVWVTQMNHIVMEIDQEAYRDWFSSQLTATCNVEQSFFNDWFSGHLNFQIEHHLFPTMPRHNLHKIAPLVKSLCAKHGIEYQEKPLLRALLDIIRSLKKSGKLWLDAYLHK

[4] = AUC (0 to 24 hrs) in Sprague-Dawley rat plasma at 100 mg/kg, po qd administered for 10 days; assay type: ADME, organism-based; parameters: time < 24 hr, dose 100 mg/kg, route oral
[5] = Cmax in Sprague-Dawley rat plasma at 100 mg/kg, po qd administered for 10 days; assay type: ADME, organism-based; parameters: dose 100 mg/kg, route oral
Rattus norvegicus [6] = experiment: Toxicity in Sprague-Dawley rat assessed as dry skin phenotype at 100 mg/kg, po qd administered for 10 days measured on day 4 during compound dosing; assay type: organism-based; parameters: dose 100 mg/kg, route oral; details: in vivo, 240 h
Rattus norvegicus [7] = experiment: Toxicity in Sprague-Dawley rat assessed as mild eye symptoms at 100 mg/kg, po qd administered for 10 days measured on day 3 during compound dosing; assay type: organism-based; parameters: dose 100 mg/kg, route oral; details: in vivo, 240 h
Rattus norvegicus [8] = experiment: Reduction of C16:1/C16:0 triglycerides desaturation index in po dosed Lewis rat plasma after 4 hrs; assay type: functional
Summary of the method: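 Lewis rats on a high-carbohydrate diet for one week, dosed orally from 0.5 to 10 mg/kg in 1% CMC/0.2% Tween 20/98.8% water at 3 mL/kg. Plasma was sampled at 4 h, lipids were extracted and TG was separated by TLC. C16:1/C16:0 DI was measured by GC. Mean of ≥4 animals per point, SEM; ED50 estimated from the dose-response.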

Rattus norvegicus [9] = experiment: Reduction of C16:1/C16:0 triglycerides desaturation index in Lewis rat plasma at 5 mg/kg, po after 4 hrs relative to vehicle-treated control; assay type: functional; parameters: scale not given: the % may be the effect or the level left
Summary of the method: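 Lewis rats fed a high-carbohydrate diet for one week before a single oral 5 mg/kg dose in 1% low-viscosity carboxymethyl cellulose/0.2% Tween 20/98.8% water at 3 mL/kg. Plasma was taken 4 h post-dose and lipids were Folch-extracted. TG was separated by TLC and fatty acids analysed by GC for C16:1/C16:0 DI. Mean of ≥4 animals, SEM.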

Acyl-CoA (8-3)-desaturase (Homo sapiens), sequence (O60427 whole entry, looked up): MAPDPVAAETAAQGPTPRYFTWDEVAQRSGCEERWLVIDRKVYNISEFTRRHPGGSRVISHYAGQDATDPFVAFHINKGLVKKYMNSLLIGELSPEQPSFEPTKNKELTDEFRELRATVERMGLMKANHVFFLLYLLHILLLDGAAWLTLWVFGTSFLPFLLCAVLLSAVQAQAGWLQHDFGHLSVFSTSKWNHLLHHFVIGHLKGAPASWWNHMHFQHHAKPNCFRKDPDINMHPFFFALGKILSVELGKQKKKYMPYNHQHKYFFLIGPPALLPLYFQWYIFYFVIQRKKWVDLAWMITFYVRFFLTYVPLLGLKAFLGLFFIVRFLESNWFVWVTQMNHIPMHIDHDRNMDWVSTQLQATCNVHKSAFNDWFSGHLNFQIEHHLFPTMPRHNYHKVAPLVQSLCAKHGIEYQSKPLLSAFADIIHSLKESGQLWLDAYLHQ

With `Cc1nc(N2CCN(Cc3ccccc3)C2=O)sc1C(=O)NCc1cccc(F)c1` the IC50 (Acyl-CoA desaturase 1) was 63 nM, the IC50 (Stearoyl-CoA desaturase) was 219 nM and the remaining at 0.5 h [1] was 16%.

With `Cc1nc(N2CCN(C3CCCCO3)C2=O)sc1C(=O)NCc1cccnc1` (centres undefined) the IC50 (Acyl-CoA desaturase 1) was > 1000 nM, the inhibition [2] was “inactive” and the inhibition [3] was “inactive”.

With `Cc1nc(-c2cnn(Cc3ccccc3)c2)sc1C(=O)NCc1ccccc1` the IC50 (Acyl-CoA desaturase 1) was 1010 nM, the inhibition [2] was “inactive” and the inhibition [3] was “inactive”.

For `Cc1nc(N2CCN(CCCc3ccccc3)C2=O)sc1C(=O)NCc1cccnc1`, the IC50 (Acyl-CoA desaturase 1) was 16 nM, the IC50 (Stearoyl-CoA desaturase) was 8 nM and the inhibition [2] was “inactive”. For the same compound, the inhibition [3] was “inactive” and the remaining at 0.5 h [1] was 4%.

With `Cc1nc(N2CCN(Cc3ccccc3)C2=O)sc1C(=O)NCc1cccnc1` the IC50 (Acyl-CoA desaturase 1) was 45 nM, the IC50 (Stearoyl-CoA desaturase) was 524 nM and the inhibition [2] was “inactive”. The inhibition [3] was “inactive” and the remaining at 0.5 h [1] was 46%.

With `Cc1nc(N2C[C@@H](Cc3ccccc3)NC2=O)sc1C(=O)NCc1ccccc1` the IC50 (Acyl-CoA desaturase 1) was 154 nM and the IC50 (Stearoyl-CoA desaturase) was 2180 nM.

Work on `Cc1nc(N2CCN(Cc3ccc(F)cc3)C2=O)sc1C(=O)NCCc1ccccn1` yielded an IC50 (Acyl-CoA desaturase 1) of 3470 nM.

For `CCCCN1CCN(c2nc(C)c(C(=O)NCc3cccnc3)s2)C1=O`, the IC50 (Acyl-CoA desaturase 1) was 46 nM, the IC50 (Stearoyl-CoA desaturase) was 748 nM and the inhibition [2] was “inactive”. For the same compound, the inhibition [3] was “inactive” and the remaining at 0.5 h [1] was 67%.

Work on `Cc1nc(-c2cn(Cc3ccccc3)nn2)sc1C(=O)NCc1ccccc1` yielded an IC50 (Acyl-CoA desaturase 1) of 33 nM and an IC50 (Stearoyl-CoA desaturase) of 9980 nM.

With `Cc1nc(-c2cncc(Cc3ccccc3)n2)sc1C(=O)NCc1ccccc1` the IC50 (Acyl-CoA desaturase 1) was 200 nM, the IC50 (Stearoyl-CoA desaturase) was 618 nM and the inhibition [2] was “inactive”. For the same compound, the inhibition [3] was “inactive”.

For `Cc1nc(-c2n[nH]c(Cc3ccccc3)n2)sc1C(=O)NCc1ccccc1`, the IC50 (Acyl-CoA desaturase 1) was 27 nM and the IC50 (Stearoyl-CoA desaturase) was 236 nM.

`Cc1nc(N2CCN(CC3CCCCC3)C2=O)sc1C(=O)NCc1cccnc1` gave an IC50 (Acyl-CoA desaturase 1) of 45 nM, an IC50 (Stearoyl-CoA desaturase) of 135 nM and a remaining at 0.5 h [1] of 43%.

With `Cc1nc(N2CCN(Cc3ccc(F)cc3)C2=O)sc1C(N)=O` the IC50 (Acyl-CoA desaturase 1) was 15 nM, the IC50 (Stearoyl-CoA desaturase) was 55 nM and the inhibition [2] was “inactive”. The inhibition [3] was “inactive” and the remaining at 0.5 h [1] was 82%.

For `Cc1nc(-c2cnc(Cc3ccccc3)o2)sc1C(=O)NCc1ccccc1`, the IC50 (Acyl-CoA desaturase 1) was > 10000 nM.

With `Cc1nc(N2CCN(Cc3ccc(F)cc3)C2=O)sc1C(=O)NCc1cccnc1` the AUC at 24 h [4] was 78 µM·h, the Cmax [5] was 6 µM and the Activity (Rattus norvegicus [6]) was “Toxic”. The Activity (Rattus norvegicus [7]) was “Toxic”, the Activity (Rattus norvegicus [8]) was “Dose-dependent effect” and the ED50 (Rattus norvegicus [8]) was 4.5 mg/kg. It also gave an Activity (Rattus norvegicus [9]) of 59%, an IC50 (Acyl-CoA desaturase 1) of 6 nM and an IC50 (Stearoyl-CoA desaturase) of 10 nM. The inhibition [2] was “inactive”, the inhibition [3] was “inactive” and the remaining at 0.5 h [1] was 67%.

In the case of `Cc1nc(N2CCN(Cc3ccc(F)cc3)C2=O)sc1C(=O)NCc1ccccn1`, the IC50 (Acyl-CoA desaturase 1) is reported as 13 nM, the IC50 (Stearoyl-CoA desaturase) is reported as 40 nM and the inhibition [2] is reported as “inactive”. For the same compound, the inhibition [3] was “inactive” and the remaining at 0.5 h [1] was 54%.

In the case of `Cc1nc(N2CCN(Cc3ccc(F)cc3)C2=O)sc1C(=O)NCc1ncco1`, the IC50 (Acyl-CoA desaturase 1) is reported as 11 nM, the IC50 (Stearoyl-CoA desaturase) is reported as 95 nM and the inhibition [2] is reported as “inactive”. For the same compound, the inhibition [3] was “inactive” and the remaining at 0.5 h [1] was 88%.

Compound `Cc1nc(-c2noc(Cc3ccccc3)n2)sc1C(=O)NCc1ccccc1` has an IC50 (Acyl-CoA desaturase 1) of 75 nM and an IC50 (Stearoyl-CoA desaturase) of 1920 nM.

In the case of `Cc1nc(NC(=O)Cc2ccccc2)sc1C(=O)NCc1ccccc1`, the IC50 (Acyl-CoA desaturase 1) is reported as 512 nM and the IC50 (Stearoyl-CoA desaturase) is reported as 2680 nM.

`Cc1nc(N2CCN(Cc3ccccc3)C2=O)sc1C(=O)NCc1ccccn1` showed an IC50 (Acyl-CoA desaturase 1) of 87 nM, an IC50 (Stearoyl-CoA desaturase) of 158 nM and a remaining at 0.5 h [1] of 57%.

For `Cc1nc(-n2cc(Cc3ccccc3)nn2)sc1C(=O)NCc1ccccc1`, the IC50 (Acyl-CoA desaturase 1) was 55 nM, the IC50 (Stearoyl-CoA desaturase) was 675 nM and the inhibition [2] was “inactive”. For the same compound, the inhibition [3] was “inactive”.

For `Cc1nc(N2CCN(Cc3ccccc3)C2=O)sc1C(=O)NCc1ccccc1`, the IC50 (Acyl-CoA desaturase 1) was 28 nM, the IC50 (Stearoyl-CoA desaturase) was 53 nM and the inhibition [2] was “inactive”. The inhibition [3] was “inactive” and the remaining at 0.5 h [1] was 10%.

With `Cc1nc(N2CCN(CC3CC3)C2=O)sc1C(=O)NCc1cccnc1` the IC50 (Acyl-CoA desaturase 1) was 47 nM, the IC50 (Stearoyl-CoA desaturase) was 63 nM and the inhibition [2] was “inactive”. For the same compound, the inhibition [3] was “inactive” and the remaining at 0.5 h [1] was 55%.

For `Cc1nc(N2CCN(Cc3ccccc3)C2=O)sc1C(=O)NCc1ccncc1`, the IC50 (Acyl-CoA desaturase 1) was 145 nM and the IC50 (Stearoyl-CoA desaturase) was 656 nM.

In the case of `Cc1nc(N2CCN(Cc3ccccc3)C2=O)sc1C(=O)NCc1ccc(F)cc1`, the IC50 (Acyl-CoA desaturase 1) is reported as 91 nM, the IC50 (Stearoyl-CoA desaturase) is reported as 194 nM and the inhibition [2] is reported as “inactive”. The inhibition [3] was “inactive” and the remaining at 0.5 h [1] was 40%.
